# Measurements gathered from unrelated publications.
# Each line is one published result; the experiments were not run side by side.
# AHR: Aryl hydrocarbon receptor (AHR, Homo sapiens, UniProt P35869)
# SLC10A2: Ileal sodium/bile acid cotransporter (SLC10A2, Homo sapiens, UniProt Q12908)
SMILES,target,test,setting,measurement,result
O=C(c1ccccn1)c1c[nH]c2ccccc12,AHR,"reporter gene, agonist, luciferase",,EC50,> 10 nM
CCOC(=O)C1=C(C)NC(C)=C(C(=O)OCC)C1c1c(F)c(F)c(F)c(F)c1F,SLC10A2,"transporter uptake, inhibitor",,Ki,23.1 µM
CC[C@H](C)[C@H](NC(=O)[C@H](CCCCN)NC(=O)[C@H](CO)NC(=O)[C@H](CC(=O)O)NC(=O)[C@H](CCCCN)NC(=O)[C@H](CCCCN)NC(=O)CNC(=O)[C@H](Cc1c[nH]cn1)NC(=O)[C@@H](N)CCC(N)=O)C(=O)N[C@H](C(=O)N[C@@H](CC(=O)O)C(=O)N[C@@H](Cc1c[nH]cn1)C(=O)N[C@@H](Cc1ccccc1)C(=O)N[C@@H](CCSC)C(=O)N[C@@H](CCCNC(=N)N)C(=O)O)[C@@H](C)O,"Proliferating cell nuclear antigen (PCNA, Homo sapiens, UniProt P12004)","binding, ITC",pH 7.4,Kd,45.3 µM
O=C(N[C@H]1COC(=O)[C@@H](NC(=O)c2cccc(O)c2O)COC(=O)[C@@H](NC(=O)c2cccc(O)c2O)COC1=O)c1cccc(O)c1O,"Neutrophil gelatinase-associated lipocalin (LCN2, Homo sapiens, UniProt P80188, C107S)","binding, fluorescence",pH 7.4,Kd,0.0036 µM
COC(=O)C1=C(C)NC(C)=C(C(=O)OCC(C)C)C1c1ccccc1[N+](=O)[O-] (stereo not drawn),SLC10A2,"transporter uptake, inhibitor",,Ki,4.77 µM
COC(=O)c1ccc(C(=O)c2c[nH]c3ccccc23)cc1,AHR,"reporter gene, agonist, luciferase",,EC50,> 10000 nM
CCN(CC)CCCC(C)Nc1ccnc2cc(Cl)ccc12 (stereo not drawn),SLC10A2,"transporter uptake, inhibitor",,Ki,6320 µM
C#Cc1cccc(Nc2ncnc3cc(OC)c(OCCCCCCC(=O)NO)cc23)c1,"Polyamine deacetylase HDAC10 (HDAC10, Homo sapiens, UniProt Q969S8)",cell-free assay,,Kd,7.38 µM
COc1ccccc1C(=O)c1c[nH]c2ccccc12,AHR,"reporter gene, agonist, luciferase",,EC50,> 10000 nM
C[C@]12C=CC(=O)C=C1CC[C@@H]1[C@@H]2C(=O)C[C@@]2(C)[C@H]1CC[C@]2(O)C(=O)CO,SLC10A2,"transporter uptake, inhibitor",,Ki,1480 µM
Cc1[nH]c2ccccc2c1C(=O)c1ccccc1,AHR,"reporter gene, agonist, luciferase",,EC50,> 10000 nM
CSCC[C@H](NC(=O)[C@@H](NC(=O)[C@@H](N)Cc1ccc(O)cc1)C(C)C)C(=O)NCC(=O)N[C@@H](Cc1c[nH]cn1)C(=O)N[C@@H](Cc1ccccc1)C(=O)O,"Melanocortin receptor 5 (MC5R, Homo sapiens, UniProt P33032)","reporter gene, agonist",,EC50,> 100000 nM
Cc1cc2nc3c(=O)[nH]c(=O)nc-3n(C[C@H](O)[C@H](O)[C@H](O)COP(=O)(O)OP(=O)(O)OC[C@H]3O[C@@H](n4cnc5c(N)ncnc54)[C@H](O)[C@@H]3O)c2cc1C,"Splicing factor 1 (Homo sapiens, UniProt Q15637)",binding,lysate,Kd,0.842 µM
CCc1c(C)sc(NC(=O)C(Sc2ccccc2)c2ccccc2)c1C(=O)OC (stereo not drawn),"Cannabinoid receptor 2 (CNR2, Homo sapiens, UniProt P34972)","cAMP, agonist, TR-FRET",,EC50,25.1 nM
CCOC(=O)c1cccc(C(=O)c2c[nH]c3ccccc23)n1,AHR,"reporter gene, agonist, luciferase",,EC50,1110 nM
